tested on: Mycobacterium tuberculosis; assay: Inhibition of Mycobacterium tuberculosis ThyX at 100 uM preincubated with enzyme followed by [5-3H]dUMP substrate addition measured after 30 mins in presence of 5,10-methylenetetrahydrofolate,NADPH and FAD by liquid scintillation counting
Procedure, shortened: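 Recombinant Mtb ThyX (purified per an earlier protocol) tested at 100 µM per compound. Tritium release assay: formation of tritiated water from loss of 3H at the 5-carbon of the dUMP pyrimidine ring, with dUMP as competing substrate. Read-out is percent inhibition. 5-FdUMP served as reference compound.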

SMILES	inhibition [%]
O=c1[nH][nH]c(=O)c2[nH]cnc12	7.1
Cc1nnc(Cl)c2ncn(C)c12	14
O=c1[nH][nH]c(=O)c2nccnc12	5.3
O=c1[nH]c(=O)n([C@H]2C[C@H](O)[C@@H](COP(=O)(O)O)O2)cc1F	97.3
CCCC(=O)C1C(=O)NC(=O)NC1=O	11
COc1ccc2[nH]c3c(O)nncc3c2c1	7
CSc1n[nH]c(=O)c2[nH]cnc12	10
C[C@@H](Sc1n[nH]c(=O)[nH]c1=O)C(=O)O	6.1
CC[C@H](Sc1n[nH]c(=O)[nH]c1=O)C(=O)O	5.7
O=c1[nH]nc(-c2ccccc2)c2nc[nH]c12	15
O=c1[nH]nc(Cl)c2nc[nH]c12	29
O=c1[nH][nH]c(=O)c2nc3ccccc3nc12	10

Source: ChEMBL document CHEMBL3860049, “Virtual Screening and X-ray Crystallography Identify Non-Substrate Analog Inhibitors of Flavin-Dependent Thymidylate Synthase” (J Med Chem, 2016)
